Tests used:
[1] = Ratio of drug level in cerebrospinal fluid to brain in Sprague-Dawley rat at 10 mg/kg, po after 2 hrs; type: ADME, organism-based, CSF/Brain; design: dose 10 mg/kg, route oral; settings: in vivo
[2] = Ex vivo drug level in mdr1a (-/-) deficient CF1 mouse plasma at 1 mg/kg, po after 2 hrs; type: ADME, organism-based; design: dose 1 mg/kg, route oral; settings: read-out: Drug uptake
How it was run: (§1)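 Female mdr1a (+/+) and mdr1a (−/−) CF-1 mice dosed by oral gavage. Terminal blood and whole brain collected 2 h later. Brain homogenized by ultrasonication in 4 volumes water. Plasma and brain deproteinized with ethanol plus internal standard, then measured by LC-MS/MS (positive ESI, MRM). Mean ± SE, n = 3. Brain/plasma ratios calculated from mean values.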

Histamine H3 receptor [3] = target: T1, Histamine H3 receptor (Homo sapiens, UniProt Q9Y5N1); assay: Displacement of [3H]N-alpha-methylhistamine from human recombinant histamine H3 receptor expressed in CHO-K1 cells; type: cell-based
[4] = target: Voltage-gated inwardly rectifying potassium channel KCNH2 (Homo sapiens, UniProt Q12809); assay: Antagonist activity at human ERG in HEK293 cells assessed as inhibition of [35S]N-[(4R)-1'-[(2R)-6-cyano-1,2,3,4-tetrahydro-2-naphthalenyl]-3,4-dihydro-4-hydroxyspiro[2H-1-benzopyran-2,4'-piperidin]-6-yl]methanesulfonamide binding
Brain [5] = assay: Drug level in Sprague-Dawley rat brain at 10 mg/kg, po after 2 hrs; type: ADME, organism-based; design: dose 10 mg/kg, route oral; settings: in vivo
How it was run: (§2)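 Male SD rats dosed orally at 10 mg/kg. Plasma, brain and CSF concentrations determined 2 h after dosing. Brain/plasma ratio taken from these levels. Mean of n = 3 animals.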

[6] = Oral bioavailability in rhesus monkey at 1 mg/kg; type: ADME, organism-based, Macaca mulatta; settings: in vivo
How it was run: (§3)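 Male SD rats, male Beagle dogs, male rhesus monkeys given single doses iv (PEG400/EtOH/H2O 50/10/40) or po by gavage (0.5% methylcellulose suspension). Rats 1 mg/kg iv and 3 mg/kg po; dogs and monkeys 0.3 mg/kg iv and 1 mg/kg po. Plasma sampled at multiple times up to 24 h, deproteinized with ethanol plus internal standard. Mean of n = 3 animals/dose.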

[7] = Oral bioavailability in Sprague-Dawley rat at 3 mg/kg; type: ADME, organism-based; settings: in vivo; how it was run: as §3
[8] = Ex vivo drug level wild type mdr1a (+/+) CF1 mouse plasma at 1 mg/kg, po after 2 hrs; type: ADME, organism-based; design: dose 1 mg/kg, route oral; settings: read-out: Drug uptake; how it was run: as §1
[9] = Cmax in anesthetized Beagle dog at 3 mg/kg, iv; type: ADME, organism-based, Canis lupus familiaris; design: dose 3 mg/kg, route intravenous; settings: in vivo
How it was run: (§4)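 Anesthetized, ventilated dogs given 3 mg/kg iv and monitored for cardiovascular effects.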

[10] = Drug level in Sprague-Dawley rat cerebrospinal fluid at 10 mg/kg, po after 2 hrs; type: ADME, organism-based; design: dose 10 mg/kg, route oral; settings: read-out: Drug uptake; how it was run: as §2
[11] = Plasma clearance in rhesus monkey at 0.3 mg/kg, iv; type: ADME, organism-based, Macaca mulatta; design: dose 0.3 mg/kg, route intravenous; how it was run: as §3
[12] = Ratio of drug level in brain to plasma in Sprague-Dawley rat at 10 mg/kg, po after 2 hrs; type: ADME, organism-based; design: dose 10 mg/kg, route oral; settings: read-out: BPR; how it was run: as §2
[13] = AUC (0 to infinity) in rhesus monkey at 1 mg/kg, po; type: ADME, organism-based, Macaca mulatta, Plasma; design: time infinity, dose 1 mg/kg, route oral; settings: plasma; how it was run: as §3
[14] = Ratio of drug level brain to plasma in mdr1a (-/-) deficient CF1 mouse at 1 mg/kg, po after 2 hrs; type: ADME, organism-based; design: dose 1 mg/kg, route oral; settings: read-out: BPR; how it was run: as §1
Histamine H3 receptor [15] = target: Histamine H3 receptor (Rattus norvegicus, UniProt Q9QYN8); assay: Displacement of [3H]N-alpha-methylhistamine from rat recombinant histamine H3 receptor expressed in HEK293 cells; type: cell-based
Histamine H4 receptor = Histamine H4 receptor (Homo sapiens, UniProt Q9H3N8); assay: Inhibition of human histamine H4 receptor
[16] = Plasma concentration in Sprague-Dawley rat at 10 mg/kg, po after 2 hrs; type: ADME, organism-based; design: dose 10 mg/kg, route oral; how it was run: as §2
Rattus norvegicus [17] = assay: Increase in tele-methylhistamine level in po dosed Sprague-Dawley rat brain after 2 hrs relative to control; type: functional, organism-based
How it was run: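 Male SD rats given vehicle (0.5% methylcellulose) or compound po at 1, 3, 10 mg/kg, co-dosed with pargyline ip. Decapitated at 2 h and brains homogenized. tele-Methylhistamine measured by HPLC with fluorometry after solid-phase extraction. Mean ± SE from five experiments. Compared with vehicle by ANOVA with Dunnett's test.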

[18] = Ratio of drug level brain to plasma in wild type mdr1a (+/+) CF1 mouse at 1 mg/kg, po after 2 hrs; type: ADME, organism-based; design: dose 1 mg/kg, route oral; settings: read-out: BPR; how it was run: as §1
[19] = Plasma clearance in Sprague-Dawley rat at 1 mg/kg, iv; type: ADME, organism-based; design: dose 1 mg/kg, route intravenous; how it was run: as §3
Mus musculus [20] = assay: Toxicity against in ICR mouse assessed as gross behavior activity at 100 mg/kg; type: organism-based; design: dose 100 mg/kg; settings: in vivo
How it was run: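 Mice dosed orally at 100 mg/kg. Scored for psychomotor and motor activity, muscle tone, CNS excitation, autonomic responses and reflexes.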

[21] = Cmax in Beagle dog at 0.3 mg/kg, iv and 1 mg/kg, po; type: ADME, organism-based, Canis lupus familiaris; settings: in vivo; how it was run: as §3
[22] = Oral bioavailability in Beagle dog at 1 mg/kg; type: ADME, organism-based, Canis lupus familiaris; settings: Beagle, in vivo; how it was run: as §3
[23] = Plasma clearance in Beagle dog at 0.3 mg/kg, iv; type: ADME, organism-based, Canis lupus familiaris; design: dose 0.3 mg/kg, route intravenous; how it was run: as §3
Histamine H3 receptor [24] = target: T1, Histamine H3 receptor; assay: Antagonist activity at human cloned histamine H3 receptor expressed in CHO-K1 cells assessed as inhibition of R-alpha-methylhistamine-induced [35S]GTPgammaS binding; type: functional, cell-based
Brain [25] = assay: Ex vivo drug level in wild type mdr1a (+/+) CF1 mouse brain at 1 mg/kg, po after 2 hrs; type: ADME, organism-based; design: dose 1 mg/kg, route oral; how it was run: as §1
[26] = AUC (0 to infinity) in Beagle dog at 1 mg/kg, po; type: ADME, organism-based, Canis lupus familiaris, Plasma; design: time infinity, dose 1 mg/kg, route oral; settings: Beagle, plasma; how it was run: as §3
[27] = AUC (0 to infinity) in Sprague-Dawley rat at 3 mg/kg, po; type: ADME, organism-based; design: time infinity, dose 3 mg/kg, route oral; settings: plasma; how it was run: as §3
Mus musculus [28] = assay: Ex vivo receptor occupancy of histamine H3 receptor expressed in wild type po dosed CF1 mouse brain after 2 hrs; type: functional
How it was run: (§5)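 Female wild-type and mdr1a (−/−) CF-1 mice given vehicle or compound po (0.1–3 mg/kg) and decapitated at 2 h. Coronal striatal sections (20 μm) incubated 10 min at room temperature with 400 pM tritiated quinazolinone H3 inverse agonist radioligand in sodium phosphate buffer. Nonspecific binding defined with 10 μM R-α-methylhistamine. Sections imaged 6 h by beta-Imager. Brain Occ90 obtained from occupancy versus brain concentration. Plasma Occ90 = brain Occ90/brain-to-plasma ratio.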

Mus musculus [29] = assay: Ex vivo receptor occupancy of histamine H3 receptor expressed in po dosed MDR1a deficient CF1 mouse plasma assessed by brain occupancy/brain to plasma ratio after 2 hrs; type: functional; how it was run: as §5
Mus musculus [30] = assay: Ex vivo receptor occupancy of histamine H3 receptor expressed in po dosed wild type CF1 mouse plasma assessed by brain occupancy/brain to plasma ratio after 2 hrs; type: functional; how it was run: as §5
LLC-PK1 [31] = assay: Ratio of permeability from apical to basolateral side over basolateral to apical side in pig LLC-PK1 cells expressing mouse MDR1a; type: ADME, cell-based, Sus scrofa
Histamine H3 receptor [32] = target: Histamine H3 receptor (Mus musculus, UniProt P58406); assay: Displacement of [3H]N-alpha-methylhistamine from mouse recombinant histamine H3 receptor
[33] = Cmax in rhesus monkey at 0.3 mg/kg, iv and 1 mg/kg, po; type: ADME, organism-based, Macaca mulatta; settings: in vivo; how it was run: as §3
Rattus norvegicus [34] = assay: Ex vivo receptor occupancy of histamine H3 receptor in Sprague-Dawley rat assessed as drug level in brain at 1 mg/kg, po after 2 hrs; type: functional
How it was run: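 Male SD rats given vehicle or 1 mg/kg compound by oral gavage and decapitated at 2 h. Striatal sections (20 μm) incubated 10 min at room temperature with 400 pM tritiated H3 inverse agonist radioligand in sodium phosphate buffer. Nonspecific binding defined with 10 μM R-α-methylhistamine. Beta-Imager exposure 6 h. Drug levels measured by LC-MS/MS.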

Brain [35] = assay: Ex vivo drug level in mdr1a deficient CF1 mouse brain at 1 mg/kg, po after 2 hrs; type: ADME, organism-based; design: dose 1 mg/kg, route oral; how it was run: as §1
LLC-PK1 [36] = assay: Ratio of permeability from apical to basolateral side over basolateral to apical side in pig LLC-PK1 cells expressing human MDR1; type: ADME, cell-based, Sus scrofa
Canis familiaris = assay: Toxicity against in anesthetized Beagle dog assessed as cardiovascular effects; type: organism-based, Canis lupus familiaris; settings: in vivo; how it was run: as §4
Histamine H2 receptor = Histamine H2 receptor (Homo sapiens, UniProt P25021); assay: Inhibition of human histamine H2 receptor
[37] = Cmax in Sprague-Dawley rat at 1 mg/kg, iv and 3 mg/kg, po; type: ADME, organism-based; settings: in vivo; how it was run: as §3
Histamine H1 receptor = Histamine H1 receptor (Homo sapiens, UniProt P35367); assay: Inhibition of human histamine H1 receptor
Chain of Histamine H1 receptor (P35367 whole entry): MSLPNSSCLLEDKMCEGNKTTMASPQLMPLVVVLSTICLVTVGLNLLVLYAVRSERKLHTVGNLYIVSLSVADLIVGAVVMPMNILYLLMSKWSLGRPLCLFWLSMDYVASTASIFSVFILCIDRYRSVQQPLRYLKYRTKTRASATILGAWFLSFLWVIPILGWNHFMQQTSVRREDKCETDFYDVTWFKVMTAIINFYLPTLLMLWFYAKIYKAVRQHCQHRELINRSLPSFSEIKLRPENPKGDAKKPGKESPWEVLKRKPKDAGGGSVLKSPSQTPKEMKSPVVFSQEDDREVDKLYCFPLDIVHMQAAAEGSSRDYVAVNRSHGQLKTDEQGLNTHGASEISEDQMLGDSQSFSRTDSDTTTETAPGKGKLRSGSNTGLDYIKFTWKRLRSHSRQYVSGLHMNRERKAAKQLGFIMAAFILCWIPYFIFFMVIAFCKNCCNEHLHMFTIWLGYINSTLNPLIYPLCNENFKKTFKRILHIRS

T1 sequence (Q9Y5N1 whole entry): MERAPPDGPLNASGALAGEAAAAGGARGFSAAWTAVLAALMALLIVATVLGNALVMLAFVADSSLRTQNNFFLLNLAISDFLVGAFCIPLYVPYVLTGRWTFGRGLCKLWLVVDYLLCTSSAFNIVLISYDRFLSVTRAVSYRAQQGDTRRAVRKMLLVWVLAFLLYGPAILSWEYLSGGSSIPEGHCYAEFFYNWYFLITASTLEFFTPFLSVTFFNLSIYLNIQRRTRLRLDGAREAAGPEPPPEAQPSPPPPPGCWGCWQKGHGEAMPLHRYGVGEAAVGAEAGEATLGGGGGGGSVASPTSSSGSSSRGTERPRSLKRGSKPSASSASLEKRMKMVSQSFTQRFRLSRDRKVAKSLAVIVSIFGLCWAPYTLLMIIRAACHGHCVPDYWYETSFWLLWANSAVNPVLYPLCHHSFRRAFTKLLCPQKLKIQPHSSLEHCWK
Chain of Voltage-gated inwardly rectifying potassium channel KCNH2 (Q12809 whole entry): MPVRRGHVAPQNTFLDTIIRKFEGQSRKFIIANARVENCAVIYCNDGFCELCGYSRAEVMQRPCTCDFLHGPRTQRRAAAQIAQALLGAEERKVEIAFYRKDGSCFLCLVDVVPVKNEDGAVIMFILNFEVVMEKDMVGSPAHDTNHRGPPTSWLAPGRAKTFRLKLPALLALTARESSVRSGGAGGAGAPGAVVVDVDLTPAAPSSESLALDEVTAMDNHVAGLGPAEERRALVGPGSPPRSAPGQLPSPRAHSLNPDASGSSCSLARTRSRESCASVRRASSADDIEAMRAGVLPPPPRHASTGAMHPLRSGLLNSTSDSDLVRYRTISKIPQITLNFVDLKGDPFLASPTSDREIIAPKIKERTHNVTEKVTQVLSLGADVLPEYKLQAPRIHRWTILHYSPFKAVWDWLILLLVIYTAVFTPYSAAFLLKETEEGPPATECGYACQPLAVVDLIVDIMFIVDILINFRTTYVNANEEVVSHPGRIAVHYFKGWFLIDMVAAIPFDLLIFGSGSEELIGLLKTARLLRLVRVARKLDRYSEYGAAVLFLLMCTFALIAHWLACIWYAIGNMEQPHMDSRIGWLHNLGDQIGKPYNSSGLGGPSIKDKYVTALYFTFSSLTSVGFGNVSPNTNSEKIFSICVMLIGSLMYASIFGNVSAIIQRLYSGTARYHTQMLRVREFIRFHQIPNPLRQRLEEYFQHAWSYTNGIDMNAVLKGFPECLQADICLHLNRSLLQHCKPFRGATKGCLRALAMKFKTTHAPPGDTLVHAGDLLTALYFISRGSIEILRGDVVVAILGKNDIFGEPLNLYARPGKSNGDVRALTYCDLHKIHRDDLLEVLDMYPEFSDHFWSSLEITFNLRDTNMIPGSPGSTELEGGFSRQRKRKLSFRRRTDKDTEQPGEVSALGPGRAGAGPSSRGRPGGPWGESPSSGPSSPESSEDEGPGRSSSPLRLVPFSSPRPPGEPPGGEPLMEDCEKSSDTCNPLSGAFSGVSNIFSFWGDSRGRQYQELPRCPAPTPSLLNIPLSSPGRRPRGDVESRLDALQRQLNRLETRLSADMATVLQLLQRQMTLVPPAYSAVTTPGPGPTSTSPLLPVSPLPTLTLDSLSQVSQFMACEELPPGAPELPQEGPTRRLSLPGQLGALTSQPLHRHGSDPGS
Chain of Histamine H3 receptor (Rattus norvegicus, UniProt Q9QYN8) (Q9QYN8 whole entry): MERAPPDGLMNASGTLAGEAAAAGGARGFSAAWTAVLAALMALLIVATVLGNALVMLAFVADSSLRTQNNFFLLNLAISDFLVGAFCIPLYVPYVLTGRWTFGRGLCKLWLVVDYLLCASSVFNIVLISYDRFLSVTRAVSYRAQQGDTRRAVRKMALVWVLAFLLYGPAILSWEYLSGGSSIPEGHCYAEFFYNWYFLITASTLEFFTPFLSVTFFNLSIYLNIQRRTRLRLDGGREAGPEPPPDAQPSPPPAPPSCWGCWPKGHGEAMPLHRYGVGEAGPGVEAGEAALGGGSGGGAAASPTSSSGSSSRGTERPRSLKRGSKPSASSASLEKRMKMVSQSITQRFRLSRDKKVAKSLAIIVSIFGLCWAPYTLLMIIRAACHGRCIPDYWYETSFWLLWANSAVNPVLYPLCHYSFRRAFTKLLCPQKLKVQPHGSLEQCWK
Chain of Histamine H2 receptor (P25021 whole entry): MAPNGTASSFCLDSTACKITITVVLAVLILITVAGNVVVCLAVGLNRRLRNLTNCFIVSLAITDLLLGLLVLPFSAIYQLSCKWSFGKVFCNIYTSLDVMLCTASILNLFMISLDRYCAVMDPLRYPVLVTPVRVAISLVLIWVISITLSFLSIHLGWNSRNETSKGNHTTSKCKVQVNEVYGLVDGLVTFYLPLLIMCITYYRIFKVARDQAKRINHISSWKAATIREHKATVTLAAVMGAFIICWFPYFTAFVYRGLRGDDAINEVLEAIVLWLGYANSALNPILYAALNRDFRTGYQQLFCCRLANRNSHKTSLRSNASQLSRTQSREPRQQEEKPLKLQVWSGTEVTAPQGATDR
Chain of Histamine H3 receptor (Mus musculus, UniProt P58406) (P58406 whole entry): as the sequence (Q9QYN8 whole entry) above, with T15A, A286T, A290G, R387H, I389V counted along it

Ratio [1]: 0.05
concentration at 2 h [2]: 10 nM
Ki (Histamine H3 receptor [3]): 3.6 nM
Drug uptake (Brain [5]): 2.3 nmol/g
bioavailability [6]: 11%
bioavailability [7]: 33%
concentration at 2 h [8]: 12 nM
Cmax [9]: 3200 nM
concentration at 2 h [10]: 110 nM
clearance [11]: 26 mL/min/kg
Kp at 2 h [12]: 3.3
AUC(0-inf) [13]: 0.15 µM·h
Kp at 2 h [14]: 13
Ki (Histamine H3 receptor [15]): 2.3 nM
IC50 (Histamine H4 receptor): > 10000 nM
concentration at 2 h [16]: 700 nM
Kp at 2 h [18]: 2.6
clearance [19]: 24 mL/min/kg
Cmax [21]: 280 nM
bioavailability [22]: 46%
clearance [23]: 13 mL/min/kg
IC50 (Histamine H3 receptor [24]): 0.33 nM
Drug uptake (Brain [25]): 0.031 nmol/g
AUC(0-inf) [26]: 1.3 µM·h
AUC(0-inf) [27]: 1.66 µM·h
Ratio (LLC-PK1 [31]): 2.5
Ki (Histamine H3 receptor [32]): 3.9 nM
Cmax [33]: 50 nM
Drug uptake (Brain [35]): 0.137 nmol/g
Ratio (LLC-PK1 [36]): 0.7
IC50 (Histamine H2 receptor): > 10000 nM
Cmax [37]: 420 nM
IC50 (Histamine H1 receptor): > 10000 nM
Structure (SMILES): Cc1nc2cccc(C(F)(F)F)c2c(=O)n1-c1ccc(OC2CCN(C3CCC3)CC2)cc1
IC50 [4]: > 10000 nM
Activity (Rattus norvegicus [17]): Dose-dependent effect
Activity (Mus musculus [20]): Non-toxic
Occ90 (Mus musculus [28]): 0.15 nmol/g
Occ90 (Mus musculus [29]): 11 nM
Occ90 (Mus musculus [30]): 58 nM
Activity (Rattus norvegicus [34]): >90%
Activity (Canis familiaris): Non-toxic
